The values that follow come from ChEMBL document CHEMBL1126179, “Synthesis and anti-HIV activity of isonucleosides” (J Med Chem, 1992).

Test [1] in a line: In vitro effective dose which provides 50% protection of ATH-8 cells against the cytopathic effect of HIV; range 5-15 uM. The test is classed as functional. The conditions noted are these: Homo sapiens, read-out: ED50 (the source's name). In a few lines:
(§1)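 ATH-8 cells infected with HIV-1 (HTLV-III_B strain) and read as the dose giving 50% protection against viral cytopathic effect. Reported as a range from ≥3 experiments, each including a standard such as AZT.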
In general terms: Damage to the host cells serves as the signal in cytopathic effect assays.

A short description of test [2]: In vitro cytotoxicity against uninfected ATH-8 (human T-cell) cell line. The test is classed as functional. Particulars: read-out: CD50 (the source's name). The method in brief: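 Uninfected ATH-8 cells; the value is the dose that reduces viability by 50%. Concentrations tested up to […].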
The test system of test [3] is Human immunodeficiency virus 1. Kind of test: Concentration required to inhibit HIV replication by 50%. The test is classed as functional, organism-based. The method in brief:
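Human PBM from a normal donor, isolated by Ficoll-Hypaque and stimulated with PHA (5 μg/mL) for 24 h in RPMI 1640/15% FBS/IL-2. Cells plated at 5 × 10⁵ per well and infected with 20 TCID₅₀ of AZT-resistant patient isolate HIV-1 ERS 205pre, with drug added. Incubated at 37 °C for 7 days; half the medium and drug replaced on day 4. Day-7 supernatant p24 gag measured by radioimmunoassay.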

A short description of test [4]: In vitro effective dose which provides 50% protection of ATH-8 cells against the cytopathic effect of HIV. The test is classed as functional. The conditions noted are these: Homo sapiens, read-out: ED50 (the source's name). In a few lines: as §1
Test [5] in a line: In vitro effective dose which provides 50% protection of ATH-8 cells against the cytopathic effect of HIV; range 5-10 uM. The test is classed as functional. The conditions noted are these: Homo sapiens, read-out: ED50 (the source's name).
Test [6] in a line: In vitro effective dose which provides 50% protection of ATH-8 cells against the cytopathic effect of HIV; Range 5-10 uM. The test is classed as functional. The conditions noted are these: Homo sapiens, read-out: ED50 (the source's name).
Test [7] can be described thus: In vitro effective dose which provides 50% protection of ATH-8 cells against the cytopathic effect of HIV; range 10-50 uM. The test is classed as functional. The conditions noted are these: Homo sapiens, read-out: ED50 (the source's name). The method in brief:
as §1

With `Nc1ncnc2c1ncn2[C@H]1CO[C@@H](CO)C1`, the EC50 in test [1] was 5 µM. In test [2], the CC50 was > 100 µM. In addition, half-maximal inhibition in test [3] (IC50) required 8.2 µM.
As to `Cc1cn([C@H]2CO[C@@H](CO)C2)c(=O)[nH]c1=O`, the CC50 in test [2] was > 100 µM. Further, the EC50 in test [4] is > 100 µM.
On to `OC[C@H]1C[C@@H](n2cnc3c(O)ncnc32)CO1`, for which the CC50 in test [2] is > 100 µM. Further, in test [4], the EC50 was > 100 µM.
For the molecule `Nc1ncnc2c1ncn2[C@H]1CC[C@@H](CO)O1`, in test [2], the CC50 was > 200 µM. The EC50 in test [5] is 5 µM.
In the case of `Nc1nc(O)c2ncn([C@H]3CC[C@@H](CO)O3)c2n1`, the CC50 in test [2] was > 200 µM. The EC50 in test [6] worked out at 5 µM.
For `Nc1nc(O)c2ncn([C@H]3CO[C@@H](CO)C3)c2n1`, the EC50 in test [7] is 10 µM. Moreover, in test [2], the CC50 is > 500 µM. For the same molecule, the concentration for half-maximal inhibition (IC50) (commonly the concentration that gives 50% inhibition) in test [3] worked out at 17.5 µM.
In test [3], `O=c1[nH]cnc2c1ncn2[C@H]1CC[C@@H](CO)O1` [DIDANOSINE] returned an IC50 of 1.28 µM. This counts as single-digit micromolar.
As to `Nc1ccn([C@H]2CO[C@@H](CO)C2)c(=O)n1`, in test [2], the CC50 is > 100 µM. The EC50 in test [4] is > 100 µM.
